In ChEMBL document CHEMBL2417545, “6-methoxy-7-benzofuranoxy and 6-methoxy-7-indolyloxy analogues of 2-[2-(2,6-Dimethoxyphenoxy)ethyl]aminomethyl-1,4-benzodioxane (WB4101):1 discovery of a potent and selective α1D-adrenoceptor antagonist” (J Med Chem, 2013):

Experiments:
[1] = molecular target: T1, Alpha-1D adrenergic receptor (Homo sapiens, UniProt P25100); test: Displacement of [3H]prazosin from human alpha-1D adrenoreceptor expressed in CHO cells after 30 mins; format: cell-based
T1 sequence (P25100 whole entry): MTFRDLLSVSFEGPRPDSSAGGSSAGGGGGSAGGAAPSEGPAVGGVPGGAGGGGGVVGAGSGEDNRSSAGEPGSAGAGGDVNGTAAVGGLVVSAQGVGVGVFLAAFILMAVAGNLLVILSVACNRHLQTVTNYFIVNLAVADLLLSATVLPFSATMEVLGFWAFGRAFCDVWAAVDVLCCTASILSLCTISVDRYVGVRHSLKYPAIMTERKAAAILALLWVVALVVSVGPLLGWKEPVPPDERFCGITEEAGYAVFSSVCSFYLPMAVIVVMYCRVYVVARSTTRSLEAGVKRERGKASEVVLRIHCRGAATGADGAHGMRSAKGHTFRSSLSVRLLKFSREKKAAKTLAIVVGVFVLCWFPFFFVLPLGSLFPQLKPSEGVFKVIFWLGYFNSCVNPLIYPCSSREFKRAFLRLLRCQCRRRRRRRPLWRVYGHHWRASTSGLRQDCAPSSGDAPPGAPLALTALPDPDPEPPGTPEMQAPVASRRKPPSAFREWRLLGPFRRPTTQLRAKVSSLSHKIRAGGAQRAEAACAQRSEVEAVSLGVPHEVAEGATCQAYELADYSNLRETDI
Method in brief: (§1)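 Membranes from CHO cells expressing each α₁-AR subtype, incubated 30 min at 25 °C in 50 mM Tris HCl pH 7.7 with 10 μM pargyline and 0.1% ascorbic acid, plus 0.5 nM [³H]prazosin and varying test compound concentrations. Nonspecific binding was defined with 1 μM prazosin.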

[2] = molecular target: T2, 5-hydroxytryptamine receptor 1A (Rattus norvegicus, UniProt P19327); test: Displacement of [3H]-8-OHDPAT from 5-HT1A receptor in rat hippocampal membranes after 30 mins; format: cell membranes, Hippocampus, Membrane
T2 sequence (P19327 whole entry): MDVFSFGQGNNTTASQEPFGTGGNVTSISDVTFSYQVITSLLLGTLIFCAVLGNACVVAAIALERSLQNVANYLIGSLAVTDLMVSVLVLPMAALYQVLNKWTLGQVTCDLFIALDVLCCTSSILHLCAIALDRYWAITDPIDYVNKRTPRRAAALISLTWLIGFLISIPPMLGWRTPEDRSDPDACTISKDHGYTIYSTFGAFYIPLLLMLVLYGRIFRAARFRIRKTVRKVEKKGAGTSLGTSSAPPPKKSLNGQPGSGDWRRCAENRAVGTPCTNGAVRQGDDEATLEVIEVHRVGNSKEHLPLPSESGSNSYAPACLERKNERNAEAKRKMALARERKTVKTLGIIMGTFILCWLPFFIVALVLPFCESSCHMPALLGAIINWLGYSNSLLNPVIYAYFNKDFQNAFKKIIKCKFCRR

[3] = molecular target: T3, Alpha-1B adrenergic receptor (Homo sapiens, UniProt P35368); test: Displacement of [3H]prazosin from human alpha-1B adrenoreceptor expressed in CHO cells after 30 mins; format: cell-based; method in brief: as §1
T3 sequence (P35368 whole entry): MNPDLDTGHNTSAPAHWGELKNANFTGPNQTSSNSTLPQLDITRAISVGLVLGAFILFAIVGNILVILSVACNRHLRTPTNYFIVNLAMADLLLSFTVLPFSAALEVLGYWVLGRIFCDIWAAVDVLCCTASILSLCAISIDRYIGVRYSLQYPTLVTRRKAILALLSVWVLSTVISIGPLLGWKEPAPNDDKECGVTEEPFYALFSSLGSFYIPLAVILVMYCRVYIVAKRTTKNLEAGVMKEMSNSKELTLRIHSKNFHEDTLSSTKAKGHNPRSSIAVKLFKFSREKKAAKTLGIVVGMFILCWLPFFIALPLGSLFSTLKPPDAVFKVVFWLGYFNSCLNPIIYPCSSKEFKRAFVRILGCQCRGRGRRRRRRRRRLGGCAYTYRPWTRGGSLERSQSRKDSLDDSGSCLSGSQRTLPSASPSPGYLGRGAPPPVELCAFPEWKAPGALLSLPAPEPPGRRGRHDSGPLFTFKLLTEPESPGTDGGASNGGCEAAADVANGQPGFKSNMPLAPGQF

[4] = molecular target: T4, Alpha-1A adrenergic receptor (Homo sapiens, UniProt P35348); test: Displacement of [3H]prazosin from human alpha-1A adrenoreceptor expressed in CHO cells after 30 mins; format: cell-based; method in brief: as §1
T4 sequence (P35348 whole entry): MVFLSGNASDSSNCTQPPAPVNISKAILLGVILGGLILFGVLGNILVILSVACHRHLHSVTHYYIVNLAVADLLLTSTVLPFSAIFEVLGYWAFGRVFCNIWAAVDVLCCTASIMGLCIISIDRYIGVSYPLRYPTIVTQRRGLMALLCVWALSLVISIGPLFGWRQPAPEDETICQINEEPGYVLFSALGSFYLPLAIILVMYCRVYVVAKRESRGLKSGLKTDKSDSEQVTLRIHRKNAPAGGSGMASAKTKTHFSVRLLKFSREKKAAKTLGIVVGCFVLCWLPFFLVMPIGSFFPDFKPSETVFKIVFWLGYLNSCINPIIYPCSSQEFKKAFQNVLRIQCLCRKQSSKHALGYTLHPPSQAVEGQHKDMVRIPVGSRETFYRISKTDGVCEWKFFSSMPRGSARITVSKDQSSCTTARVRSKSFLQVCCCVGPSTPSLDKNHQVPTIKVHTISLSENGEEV

SMILES | Ki [1] | Ki [2] | Ki [3] | Ki [4]
COc1ccc2cc[nH]c2c1OCCNC[C@@H]1COc2ccccc2O1 | 1350 nM | 1700 nM | 1910 nM | 437 nM
COc1ccc2c(c1OCCNC[C@@H]1COc3ccccc3O1)OCC2 | 18.2 nM | 162 nM | 162 nM | 17 nM
COc1ccc2c(c1OCCNC[C@@H]1COc3ccccc3O1)NCC2 | 83.2 nM | 219 nM | 372 nM | 31.6 nM
COc1ccc2ccoc2c1OCCNC[C@@H]1COc2ccccc2O1 | 18.2 nM | 11 nM | 126 nM | 9.12 nM
